Reference: ChEMBL document CHEMBL4392865, “Indole Diterpenoids from an Endophytic Penicillium sp” (J Nat Prod, 2019)

Legend:
L5178Y = assay: Cytotoxicity against mouse L5178Y cells assessed as reduction in cell viability incubated for 72 hrs by MTT assay; format: functional, cell-based
Outline: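 Murine L5178Y lymphoma cells were the cells tested, with kahalalide F run in parallel as the positive control. The read-out was IC50.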

A2780 = assay: Cytotoxicity against human A2780 cells assessed as reduction in cell viability incubated for 72 hrs by MTT assay; format: functional, cell-based
HEK293 = assay: Cytotoxicity against HEK293 cells assessed as reduction in cell viability incubated for 72 hrs by MTT assay; format: cell-based; details: Homo sapiens, HEK293, 72 h
[1] = Selectivity index, ratio of IC50 for HEK293 cells to IC50 for human A2780 cells; format: toxicity; details: HEK293 cells versus A2780 cells, read-out: Ratio IC50
Outline: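 Selectivity index is the IC50 against HEK-293 cells divided by the IC50 against A2780 ovarian cancer cells, each from this paper's cytotoxicity testing.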

J82 = assay: Cytotoxicity against human J82 cells assessed as reduction in cell viability incubated for 72 hrs by high content analysis based fluorescent live/dead assay; format: functional
Outline: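 J82 bladder cancer cells were analysed by fluorescent live/dead staining. An imaging system gave direct counts of live and dead cells, and IC50 values were derived from these counts.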

[2] = Mus musculus, L5178Y, 72 h, read-out: IC50
[3] = Homo sapiens, J82, 72 h, read-out: IC50
[4] = Homo sapiens, A2780, 72 h, read-out: IC50

| SMILES | IC50 (L5178Y; [2]) [µM] | IC50 (A2780; a2780) | IC50 (HEK293) [µM] | selectivity ratio [1] | IC50 (J82; [3]) [µM] | IC50 (A2780; [4]) [µM] | IC50 (L5178Y; l5178y) | IC50 (J82; j82) |
| --- | --- | --- | --- | --- | --- | --- | --- | --- |
| CC(C)=CCc1ccc2[nH]c3c(c2c1)C[C@@H]1CC[C@@]2(O)C4=CC(=O)[C@@H](C(C)(C)O)O[C@H]4CC[C@]2(C)[C@@]31C | 12.9 | Not Active | – | – | – | – | – | – |
| CC(C)(O)[C@H]1O[C@@]2(O)CC[C@@]3(C)[C@@H](CC[C@H]4Cc5c([nH]c6ccccc56)[C@@]43C)C2=CC1=O | 6.2 | Not Active | 39.8 | – | – | – | – | – |
| CC1(C)CC2=C(Cc3cc4c5c([nH]c4cc32)[C@@]2(C)[C@@H](CC[C@@]3(O)C4=CC(=O)[C@@H](C(C)(C)O)OC4=CC[C@@]32C)C5)C(C)(C)O1 | 8.1 | – | 37.4 | 4.8 | 31.7 | 7.8 | – | – |
| CC1(C)CC2=C(Cc3cc4c(cc32)NC(=O)[C@@]2(C)[C@@H](CC[C@@]3(O)C5=CC(=O)[C@@H](C(C)(C)O)O[C@H]5CC[C@@]32C)CC4=O)C(C)(C)O1 | 7.6 | – | 28.3 | 2.4 | 29.4 | 11.9 | – | – |
| CO[C@]12CC[C@@]3(C)[C@@](O)(CC[C@H]4Cc5c([nH]c6cc7c(cc56)CC5=C7CC(C)(C)OC5(C)C)[C@@]43C)C1=CC(=O)[C@@H](C(C)(C)O)O2 | – | – | – | – | 96.7 | 32.2 | Not Active | – |
| CC(C)(O)[C@H]1O[C@@]2(O)CC[C@@]3(C)C(=CC[C@H]4Cc5c([nH]c6ccccc56)[C@@]43C)C2=CC1=O | 5.3 | Not Active | 27.9 | – | – | – | – | – |
| CC(C)(O)[C@H]1O[C@H]2CC[C@@]3(C)[C@@H](CC[C@H]4Cc5c([nH]c6ccccc56)[C@@]43C)C2=C[C@H]1O | – | – | – | – | – | 28.5 | Not Active | – |
| CC1(C)O[C@@]23CC[C@@]4(C)C(=CC[C@H]5Cc6c([nH]c7ccccc67)[C@@]54C)C2=CC(=O)[C@@H]1O3 | 5.3 | – | 21.7 | 1.8 | 42.1 | 12.2 | – | – |
| CO[C@]12CC[C@@]3(C)[C@@](O)(CC[C@H]4Cc5c([nH]c6ccccc56)[C@@]43C)C1=CC(=O)[C@@H](C(C)(C)O)O2 | – | – | – | – | 55.3 | 12.2 | Not Active | – |
| CC1(C)CC2=C(Cc3cc4c5c([nH]c4cc32)[C@@]2(C)[C@@H](CC[C@@]3(O)C4=CC(=O)[C@@H](C(C)(C)O)O[C@H]4CC[C@@]32C)C5)C(C)(C)O1 | 10.9 | – | – | – | – | 12.8 | – | – |
| CO[C@]12CC[C@@]3(C)[C@@](O)(CC[C@H]4CC(=O)c5cc6c(cc5NC(=O)[C@@]43C)C3=C(C6)C(C)(C)OC(C)(C)C3)C1=CC(=O)[C@@H](C(C)(C)O)O2 | – | – | – | – | 73 | 19.4 | Not Active | – |
| CC(C)=CCc1ccc2[nH]c3c(c2c1)C[C@@H]1CC[C@@]2(O)C4=CC(=O)[C@@H]5O[C@@]4(CC[C@]2(C)[C@@]31C)OC5(C)C | – | – | – | – | – | 19.8 | Not Active | – |
| CC1(C)O[C@@]23CC[C@]4(C)c5cc6[nH]c7ccccc7c6cc5CC[C@H]4C2=CC(=O)[C@@H]1O3 | 3.6 | – | 28.5 | 3.3 | 40.6 | 8.7 | – | – |
| CC1(C)CC2=C(Cc3cc(C(=O)C[C@@H]4CC[C@@]5(O)C6=CC(=O)[C@@H](C(C)(C)O)O[C@H]6CC[C@]5(C)[C@@]4(C)C(=O)O)c(N)cc32)C(C)(C)O1 | – | – | – | – | – | 51.5 | Not Active | Not Active |
| CC(C)(O)[C@H]1O[C@H]2CC[C@@]3(C)[C@@H](CC[C@H]4Cc5c([nH]c6ccccc56)[C@@]43C)C2=CC1=O [DEHYDROXYPAXILLINE] | – | – | – | – | – | 17.1 | Not Active | – |
| CC(C)=CCC[C@]1(C)[C@@H](O)CC[C@@]2(C)[C@H]1CC[C@H]1Cc3c([nH]c4ccccc34)[C@@]12C [EMINDOLE SB] | 18.3 | – | 44.6 | 5.4 | – | 8.2 | – | – |
| CC(C)(O)[C@@H]1CC[C@]2(C)[C@H](CC[C@@]3(C)[C@H]2CC[C@H]2Cc4c([nH]c5ccccc45)[C@@]23C)O1 [PASPALINE] | – | – | 43 | 8.1 | – | 5.3 | Not Active | – |
